Bioassay records as filed in PubChem BioAssay.
In the library only some 1.8% were active in any assay of this set; here they are far more common.
NPY-Y1 antag: antagonists of human neuropeptide Y receptor Y1 | inhibition, % at 3.6 µM | 200,000 tested, 1% active | HEK293-CNG Y1 cells, membrane potential fluorescence; NPY at EC95, then isoproterenol | P25929;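 active means inhibition above the campaign mean inhibition of all tested compounds plus 3 SD, cut at about 20% in these data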
Target sequence (P25929 whole entry, looked up): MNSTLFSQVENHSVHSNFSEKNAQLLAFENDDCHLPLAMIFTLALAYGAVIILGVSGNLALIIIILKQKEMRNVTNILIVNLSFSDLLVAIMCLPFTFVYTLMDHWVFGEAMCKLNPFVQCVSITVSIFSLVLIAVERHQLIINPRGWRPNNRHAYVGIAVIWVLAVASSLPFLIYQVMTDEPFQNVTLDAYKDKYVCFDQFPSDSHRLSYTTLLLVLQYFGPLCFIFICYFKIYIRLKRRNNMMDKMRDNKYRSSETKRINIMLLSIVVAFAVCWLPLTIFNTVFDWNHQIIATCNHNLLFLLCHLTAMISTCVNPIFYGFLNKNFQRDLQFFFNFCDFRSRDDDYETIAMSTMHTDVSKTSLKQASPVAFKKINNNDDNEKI
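Test system – HEK293 Y1/CNG channel cell line · Also added – NPY agonist 25 nM, then isoproterenol 1 µM plus Ro 20-1724 25 µM · Compound dosing – one concentration, 3.6 µM, in 0.4% DMSO · Schedule – compound incubation 1 h at room temperature, readout 45 min post-stimulation · Technique – fluorescence, membrane potential probe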
NPY2 pot ag: potentiators or agonists of human neuropeptide Y receptor Y2 | P49146 | cells expressing NPY-Y2, potentiator/agonist read-out | activation, % at 3.6 µM | 220,000 tested, 0.45% active | AID 1359; in the data active means activation above about 27%;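 further: cells stimulated with NPY near EC25 plus isoproterenol at EC100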
NPY-Y2 antag: antagonists of human neuropeptide Y receptor Y2. AID 793. 140,000 tested, 0.99% active. inhibition, % at 2.7 µM. P49146. NPY-Y2 expressing cells, antagonist mode; in the data active means inhibition above about 17%
NPY1 pot ag: potentiates or activates human NPY-Y1 receptor; 220,000 tested, 0.37% active; activation, % at 3.6 µM; AID 1304; NPY-Y1 expressing cells, potentiator/agonist activation; P25929; in the data active means activation above about 33%, passing the limit was not always enough;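 further: cells stimulated with NPY at EC10 then isoproterenol at EC100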
NPY-Y2 pot conf: confirmation of human NPY-Y2 receptor potentiators or agonists; shares compounds with NPY2 pot ag; cell-based NPY-Y2 potentiator/agonist assay; activation, % at 3.6 µM; 450 tested, 20% active; AID 1539; in the data active means activation above about 33%
NPY-Y1 potentiator: NPY-Y1 potentiation or agonism as NPY-Y2 counter-screen; Y1 HEK293-CNG cells, membrane potential fluorescence; 450 tested, 20% active; shares compounds with NPY2 pot ag; AID 1651; activation, % at 3.6 µM; in the data active means activation above about 45%;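 further: cells stimulated with submaximal NPY then isoproterenol with phosphodiesterase inhibitor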
NPY-Y1 agonist 2: counter-screen for NPY-Y2 potentiators: agonists of human NPY-Y1. shares compounds with NPY2 pot ag. HEK293 Y1-CNGC, membrane potential fluorescence, agonism. activation, % at 3.6 µM. 450 tested, 37% active;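 active means activation above the mean of DMSO-only control wells plus 3 SD, cut at about 18% in these data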;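 further: cells stimulated with 1 µM isoproterenol plus the PDE inhibitor Ro 20-1724; Y1 agonists lower the membrane potential dye signal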
CNGC inhibitor: cyclic nucleotide gated channel inhibition as counter-screen | HEK293-CNG parental, isoproterenol cAMP, membrane potential fluorescence | shares compounds with NPY2 pot ag | 450 tested, 32% active | inhibition, % at 3.6 µM | AID 1703;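 active means inhibition above the control-well mean plus 3 SD of those wells, cut at about 22% in these data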
Y2 agonist ctr: activates human NPY-Y2 receptor in potentiator counter-screen. shares compounds with NPY2 pot ag. HEK293 Y2/CNGC cells, membrane potential fluorescence, agonist mode. activation, % at 3.6 µM. 450 tested, 56% active. AID 1710;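 active means activation above the mean of solvent-only control wells plus 3 SD, cut at about 10% in these data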;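 further: cells stimulated by isoproterenol with no NPY added so direct agonism is tested; agonism lowers probe fluorescence through less cAMP and CNG channel opening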
Large screens that a line does not name were inactive (follow-up assays come after a bar, where shown).

CN(C)C=Nc1ncc2c3ccccc3n(CCN(C)C)c2c1C#N	NPY2 pot ag 101 | NPY-Y2 pot conf inactive | NPY-Y1 potentiator inactive | NPY-Y1 agonist 2 inactive | CNGC inhibitor inactive | Y2 agonist ctr inactive
Cc1nc(SCC(=O)NC(=O)NCCC(C)C)c2c(-c3cccs3)csc2n1	none
Cc1nc2ccccn2c1-c1ccnc(SCc2ccc(Cl)cc2)n1	NPY2 pot ag 49 (no result: NPY-Y1 antag, NPY-Y2 antag) | NPY-Y2 pot conf inactive | NPY-Y1 potentiator inactive | NPY-Y1 agonist 2 inactive | CNGC inhibitor inactive | Y2 agonist ctr inactive
O=c1[nH]cnc2c1N=C(c1cccc([N+](=O)[O-])c1)CC(c1ccccc1)N2 (centres undefined)	none (no result: NPY-Y2 antag)
Oc1ccccc1N=Nc1ccccc1O	NPY2 pot ag 29 (no result: NPY-Y2 antag) | NPY-Y2 pot conf 36 | NPY-Y1 potentiator 46 | NPY-Y1 agonist 2 30 | CNGC inhibitor 27 | Y2 agonist ctr 43
NC(=O)c1c(-c2ccc(Cl)cc2Cl)csc1NC(=O)Cc1ccccc1	NPY2 pot ag 32 | NPY-Y2 pot conf inactive | NPY-Y1 potentiator inactive | NPY-Y1 agonist 2 inactive | CNGC inhibitor inactive | Y2 agonist ctr inactive
CCN(CC(=O)Nc1ccc(NC(C)=O)cc1)c1ccc(C(F)(F)F)cn1	none
Cc1cc2ccccn2c1C(=O)c1ccc(N/N=C/c2ccc(C(=O)O)cc2)c([N+](=O)[O-])c1	none (no result: NPY-Y1 antag, NPY-Y2 antag)
Cc1ccc(NC(=O)CC(C(=O)O)c2ccccc2)cc1 (centres undefined)	none
c1ccc2c(-c3csc(-c4ccncc4)n3)c[nH]c2c1	NPY2 pot ag 33 (no result: NPY-Y2 antag) | NPY-Y2 pot conf inactive | NPY-Y1 potentiator 53 | NPY-Y1 agonist 2 51 | CNGC inhibitor 39 | Y2 agonist ctr 34
CC(C)C(C)NC(=O)COc1ccc(S(=O)(=O)N2CCOCC2)cc1Cl (centres undefined)	none (no result: NPY-Y2 antag)
CS(=O)(=O)N1CCc2cc(-c3csc(NC(=O)Cc4cccs4)n3)ccc21	NPY2 pot ag 36 | NPY-Y2 pot conf inactive | NPY-Y1 potentiator inactive | NPY-Y1 agonist 2 inactive | CNGC inhibitor inactive | Y2 agonist ctr inactive
CC(=O)NC1=NN(C(C)=O)C(c2ccco2)S1 (centres undefined)	none (no result: NPY-Y1 antag, NPY-Y2 antag)
O=C(NNC(=O)c1ccc(Oc2ccc(C3SCCS3)cc2)o1)c1ccc(Cl)cc1	none (no result: NPY-Y1 antag, NPY-Y2 antag)
O=C(c1ccc(CNS(=O)(=O)c2ccccc2)cc1)N1CCN(Cc2ccccc2)CC1	NPY2 pot ag 27 | NPY-Y2 pot conf inactive | NPY-Y1 potentiator inactive | NPY-Y1 agonist 2 inactive | CNGC inhibitor inactive | Y2 agonist ctr inactive
OC(COc1ccc(-c2ccccc2)cc1)CN1CCOCC1 (centres undefined)	NPY2 pot ag 56 (no result: NPY-Y2 antag) | NPY-Y2 pot conf inactive | NPY-Y1 potentiator inactive | NPY-Y1 agonist 2 inactive | CNGC inhibitor inactive | Y2 agonist ctr inactive
Nc1cc(-c2ccc(Br)cc2)nn1Cc1ccccc1	NPY2 pot ag 36 (no result: NPY-Y2 antag) | NPY-Y2 pot conf inactive | NPY-Y1 potentiator inactive | NPY-Y1 agonist 2 inactive | CNGC inhibitor inactive | Y2 agonist ctr 28
COc1ccc(COC(=O)c2ccc3c(=O)n4c(nc3c2)CCC4)cc1F	NPY2 pot ag 59 (no result: NPY-Y1 antag, NPY-Y2 antag) | NPY-Y2 pot conf inactive | NPY-Y1 potentiator inactive | NPY-Y1 agonist 2 inactive | CNGC inhibitor inactive | Y2 agonist ctr 10
CC(C)NC(=S)N=Nc1c(O)[nH]c2ccc([N+](=O)[O-])cc12	NPY2 pot ag 35 (no result: NPY-Y2 antag) | NPY-Y2 pot conf inactive | NPY-Y1 potentiator inactive | NPY-Y1 agonist 2 19 | CNGC inhibitor inactive | Y2 agonist ctr 22
CCN1CCN(CCCNC(=O)C2c3ccccc3C(=O)N(c3ccc(OC)cc3)C2c2ccc(OC)cc2)CC1 (centres undefined)	none (no result: NPY-Y2 antag)
COc1ccc(S(=O)(=O)Nc2ccc(S(=O)(=O)Nc3ccc(F)cc3)cc2)cc1C	NPY2 pot ag 34 | NPY-Y2 pot conf inactive | NPY-Y1 potentiator inactive | NPY-Y1 agonist 2 27 | CNGC inhibitor 23 | Y2 agonist ctr 21
Cc1ccccc1NC(=O)Cn1nnc2ccccc21	none (no result: NPY-Y2 antag)
Cc1ccc(NC2=C(Cl)C(=O)c3ccccc3C2=O)cc1	none
Cc1ccc(-n2ncc(Cl)c2C(=O)NC2CC2)cc1	none (no result: NPY-Y2 antag)
O=c1[nH]c(Cc2ccccn2)nc2scc(-c3ccc(Cl)cc3)c12	none (no result: NPY-Y2 antag)
